Converted amounts (≈) assume the structure as drawn. “Also recorded” adds a separate entry of the source.
Experiments:
healthy subjects = experiment: Safety and tolerability; type: in vivo, human; details: for subjects with ADRs, percentage: SAD
Summary of the method: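 Randomized, double-blind, placebo-controlled (6:2, n = 8/cohort) single oral doses in healthy adults after ≥10 h fast, with sentinel pair observed 24 h first. TEAEs were graded by nature, incidence, severity, seriousness and outcome, coded in MedDRA 23.0. ADR: any AE whose causality to test compound could not be ruled out. Labs, vital signs, examinations and 12-lead ECGs were also monitored.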

Solubility in water = type: physicochemical
[1] = SAD study, all subjects who received bersiporocin

## O[C@H]1CCCN[C@@H]1CCCn1cnc2c(Cl)c(Cl)ccc21 [Bersiporocin]
Healthy subjects; SAD single 100 mg capsule
  ADRs, number of events: 3
  Abdominal discomfort (ADR), subjects n (%): 0
  Abdominal distension (ADR), subjects n (%): 0
  Abdominal pain (ADR), subjects n (%): 0
  Abdominal pain upper (ADR), subjects n (%): 0
  Constipation (ADR), subjects n (%): 0
  Decreased appetite (ADR), subjects n (%): 0
  Diarrhea (ADR), subjects n (%): 0
  Dysgeusia (ADR), subjects n (%): 0
  Epigastric discomfort (ADR), subjects n (%): 0
  Gastroesophageal reflux disease (ADR), number of events: 1
  Gastroesophageal reflux disease (ADR), subjects n (%): 1 (16.7)
  Headache (ADR), subjects n (%): 0
  Hypersensitivity (ADR), subjects n (%): 0
  Hypotension (ADR), subjects n (%): 0
  Malaise (ADR), subjects n (%): 0
  Nausea (ADR), number of events: 1
  Nausea (ADR), subjects n (%): 1 (16.7)
  Neutropenia (ADR), number of events: 1
  Neutropenia (ADR), subjects n (%): 1 (16.7)
  Oropharyngeal pain (ADR), subjects n (%): 0
  Photosensitivity reaction (ADR), subjects n (%): 0
  Subjects with ADRs, n (%): 3 (50.0)
  Tachycardia (ADR), subjects n (%): 0
  Vertigo (ADR), subjects n (%): 0
  Vomiting (ADR), subjects n (%): 0
Healthy subjects; SAD single 100 mg solution
  ADRs, number of events: 12
  Abdominal discomfort (ADR), subjects n (%): 0
  Abdominal distension (ADR), subjects n (%): 0
  Abdominal pain (ADR), subjects n (%): 0
  Abdominal pain upper (ADR), subjects n (%): 0
  Constipation (ADR), subjects n (%): 0
  Decreased appetite (ADR), subjects n (%): 0
  Diarrhea (ADR), subjects n (%): 0
  Dysgeusia (ADR), number of events: 1
  Dysgeusia (ADR), subjects n (%): 1 (16.7)
  Epigastric discomfort (ADR), subjects n (%): 0
  Gastroesophageal reflux disease (ADR), subjects n (%): 0
  Headache (ADR), number of events: 2
  Headache (ADR), subjects n (%): 2 (33.3)
  Hypersensitivity (ADR), subjects n (%): 0
  Hypotension (ADR), subjects n (%): 0
  Malaise (ADR), subjects n (%): 0
  Nausea (ADR), number of events: 5
  Nausea (ADR), subjects n (%): 5 (83.3)
  Neutropenia (ADR), subjects n (%): 0
  Oropharyngeal pain (ADR), subjects n (%): 0
  Photosensitivity reaction (ADR), subjects n (%): 0
  Subjects with ADRs, n (%): 5 (83.3)
  Tachycardia (ADR), subjects n (%): 0
  Vertigo (ADR), subjects n (%): 0
  Vomiting (ADR), number of events: 4
  Vomiting (ADR), subjects n (%): 4 (66.7)
Healthy subjects; SAD single 300 mg capsule
  ADRs, number of events: 15
  Abdominal discomfort (ADR), subjects n (%): 0
  Abdominal distension (ADR), number of events: 1
  Abdominal distension (ADR), subjects n (%): 1 (16.7)
  Abdominal pain (ADR), number of events: 2
  Abdominal pain (ADR), subjects n (%): 2 (33.3)
  Abdominal pain upper (ADR), subjects n (%): 0
  Constipation (ADR), subjects n (%): 0
  Decreased appetite (ADR), number of events: 1
  Decreased appetite (ADR), subjects n (%): 1 (16.7)
  Diarrhea (ADR), number of events: 2
  Diarrhea (ADR), subjects n (%): 2 (33.3)
  Dysgeusia (ADR), subjects n (%): 0
  Epigastric discomfort (ADR), subjects n (%): 0
  Gastroesophageal reflux disease (ADR), subjects n (%): 0
  Headache (ADR), number of events: 1
  Headache (ADR), subjects n (%): 1 (16.7)
  Hypersensitivity (ADR), subjects n (%): 0
  Hypotension (ADR), subjects n (%): 0
  Malaise (ADR), number of events: 1
  Malaise (ADR), subjects n (%): 1 (16.7)
  Nausea (ADR), number of events: 4
  Nausea (ADR), subjects n (%): 3 (50.0)
  Neutropenia (ADR), subjects n (%): 0
  Oropharyngeal pain (ADR), subjects n (%): 0
  Photosensitivity reaction (ADR), subjects n (%): 0
  Subjects with ADRs, n (%): 4 (66.7)
  Tachycardia (ADR), subjects n (%): 0
  Vertigo (ADR), subjects n (%): 0
  Vomiting (ADR), number of events: 3
  Vomiting (ADR), subjects n (%): 3 (50.0)
Healthy subjects; SAD single 500 mg tablet
  ADRs, number of events: 23
  Abdominal discomfort (ADR), subjects n (%): 0
  Abdominal distension (ADR), subjects n (%): 0
  Abdominal pain (ADR), number of events: 1
  Abdominal pain (ADR), subjects n (%): 1 (16.7)
  Abdominal pain upper (ADR), number of events: 1
  Abdominal pain upper (ADR), subjects n (%): 1 (16.7)
  Constipation (ADR), number of events: 1
  Constipation (ADR), subjects n (%): 1 (16.7)
  Decreased appetite (ADR), number of events: 1
  Decreased appetite (ADR), subjects n (%): 1 (16.7)
  Diarrhea (ADR), number of events: 4
  Diarrhea (ADR), subjects n (%): 4 (66.7)
  Dysgeusia (ADR), subjects n (%): 0
  Epigastric discomfort (ADR), number of events: 1
  Epigastric discomfort (ADR), subjects n (%): 1 (16.7)
  Gastroesophageal reflux disease (ADR), subjects n (%): 0
  Headache (ADR), number of events: 2
  Headache (ADR), subjects n (%): 2 (33.3)
  Hypersensitivity (ADR), number of events: 1
  Hypersensitivity (ADR), subjects n (%): 1 (16.7)
  Hypotension (ADR), number of events: 1
  Hypotension (ADR), subjects n (%): 1 (16.7)
  Malaise (ADR), subjects n (%): 0
  Nausea (ADR), number of events: 5
  Nausea (ADR), subjects n (%): 5 (83.3)
  Neutropenia (ADR), subjects n (%): 0
  Oropharyngeal pain (ADR), number of events: 1
  Oropharyngeal pain (ADR), subjects n (%): 1 (16.7)
  Photosensitivity reaction (ADR), subjects n (%): 0
  Subjects with ADRs, n (%): 6 (100)
  Tachycardia (ADR), number of events: 1
  Tachycardia (ADR), subjects n (%): 1 (16.7)
  Vertigo (ADR), number of events: 1
  Vertigo (ADR), subjects n (%): 1 (16.7)
  Vomiting (ADR), number of events: 2
  Vomiting (ADR), subjects n (%): 2 (33.3)
Healthy subjects; SAD single 600 mg capsule
  ADRs, number of events: 15
  Abdominal discomfort (ADR), number of events: 1
  Abdominal discomfort (ADR), subjects n (%): 1 (16.7)
  Abdominal distension (ADR), subjects n (%): 0
  Abdominal pain (ADR), subjects n (%): 0
  Abdominal pain upper (ADR), subjects n (%): 0
  Constipation (ADR), subjects n (%): 0
  Decreased appetite (ADR), subjects n (%): 0
  Diarrhea (ADR), number of events: 2
  Diarrhea (ADR), subjects n (%): 2 (33.3)
  Dysgeusia (ADR), subjects n (%): 0
  Epigastric discomfort (ADR), subjects n (%): 0
  Gastroesophageal reflux disease (ADR), subjects n (%): 0
  Headache (ADR), number of events: 1
  Headache (ADR), subjects n (%): 1 (16.7)
  Hypersensitivity (ADR), subjects n (%): 0
  Hypotension (ADR), subjects n (%): 0
  Malaise (ADR), subjects n (%): 0
  Nausea (ADR), number of events: 6
  Nausea (ADR), subjects n (%): 5 (83.3)
  Neutropenia (ADR), subjects n (%): 0
  Oropharyngeal pain (ADR), subjects n (%): 0
  Photosensitivity reaction (ADR), number of events: 1
  Photosensitivity reaction (ADR), subjects n (%): 1 (16.7)
  Subjects with ADRs, n (%): 5 (83.3)
  Tachycardia (ADR), subjects n (%): 0
  Vertigo (ADR), subjects n (%): 0
  Vomiting (ADR), number of events: 4
  Vomiting (ADR), subjects n (%): 4 (66.7)
Healthy subjects; SAD starting dose group (100 mg, 150 mL solution)
  subjects with nausea and vomiting, percentage: 83.3%
Healthy subjects; [1]
  ADRs, number of events: 68
  TEAEs, number of events: 90
  subjects with TEAEs, number: 23
  subjects with TEAEs, percentage: 77%
Healthy subjects; capsule group (after formulation change)
  subjects with ADRs, percentage: 50%
Healthy subjects; solution group
  subjects with ADRs, percentage: 83%
Healthy subjects; across the study (SAD and MAD)
  severe, life‐threatening, or fatal ADRs: no severe, life‐threatening, or fatal ADRs
  severity of most ADRs: mild in severity
Healthy subjects; single oral dose up to 600 mg and multiple oral doses up to 200 mg twice daily for 14 days
  severe or serious adverse events: No severe or serious adverse events were observed; also recorded: No severe or serious AEs were observed
Solubility in water
  solubility: 19.6 mg/mL (≈ 59.6 mM)
